Measurements reported in ChEMBL document CHEMBL3779892, “Increasing the binding affinity of VEGFR-2 inhibitors by extending their hydrophobic interaction with the active site: Design, synthesis and biological evaluation of 1-substituted-4-(4-methoxybenzyl)phthalazine derivatives” (Eur J Med Chem, 2016).

How the values were obtained:
Type in all cases: functional
[1] = Growth inhibition of human OVCAR4 cells at 10 uM after 48 hrs by sulforhodamine B assay; details: OVCAR-4, 48 h, read-out: GI
Procedure, shortened: (§1)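 Run at NCI on the 60-line panel. Cells grown in RPMI 1640 with 5% FBS and 2 mM L-glutamine, plated at 5000–40,000 cells/well by doubling time, and held 24 h at 37 °C before dosing. Drug (DMSO stock) given at a single final 10 µM in triplicate wells for 48 h. Adherent cells fixed with cold TCA (10% final), suspension cells with 16% TCA. SRB stain read at 515 nm. Percent growth from Tz, C and Ti.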

[2] = system: ACHN; assay: Growth inhibition of human ACHN cells at 10 uM after 48 hrs by sulforhodamine B assay; details: read-out: GI; procedure, shortened: as §1
[3] = Growth inhibition of human HCT116 cells at 10 uM after 48 hrs by sulforhodamine B assay; details: HCT-116, 48 h, read-out: GI; procedure, shortened: as §1
[4] = system: NCI-H460; assay: Growth inhibition of human NCI-H460 cells at 10 uM after 48 hrs by sulforhodamine B assay; details: NCI-H460, 48 h, read-out: GI; procedure, shortened: as §1
[5] = system: SN12C; assay: Growth inhibition of human SN12C cells at 10 uM after 48 hrs by sulforhodamine B assay; details: read-out: GI; procedure, shortened: as §1
[6] = Growth inhibition of human LOXIMVI cells at 10 uM after 48 hrs by sulforhodamine B assay; details: LOX IMVI, read-out: GI; procedure, shortened: as §1
[7] = Growth inhibition of human OVCAR8 cells at 10 uM after 48 hrs by sulforhodamine B assay; details: OVCAR-8, 48 h, read-out: GI; procedure, shortened: as §1
[8] = system: M14; assay: Growth inhibition of human M14 cells at 10 uM after 48 hrs by sulforhodamine B assay; details: M14, 48 h, read-out: GI; procedure, shortened: as §1
[9] = system: MDA-MB-468; assay: Growth inhibition of human MDA-MB-468 cells at 10 uM after 48 hrs by sulforhodamine B assay; details: MDA-MB-468, 48 h, read-out: GI; procedure, shortened: as §1
[10] = Growth inhibition of human HCC2998 cells at 10 uM after 48 hrs by sulforhodamine B assay; details: HCC 2998, 48 h, read-out: GI; procedure, shortened: as §1
[11] = Growth inhibition of human SKOV3 cells at 10 uM after 48 hrs by sulforhodamine B assay; details: SK-OV-3, 48 h, read-out: GI; procedure, shortened: as §1
[12] = Growth inhibition of human OVCAR5 cells at 10 uM after 48 hrs by sulforhodamine B assay; details: OVCAR-5, 48 h, read-out: GI; procedure, shortened: as §1
[13] = system: SK-MEL-5; assay: Growth inhibition of human SK-MEL-5 cells at 10 uM after 48 hrs by sulforhodamine B assay; details: SK-MEL-5, 48 h, read-out: GI; procedure, shortened: as §1
[14] = Growth inhibition of human SF268 cells at 10 uM after 48 hrs by sulforhodamine B assay; details: SF-268, 48 h, read-out: GI; procedure, shortened: as §1
[15] = Growth inhibition of human COLO205 cells at 10 uM after 48 hrs by sulforhodamine B assay; details: COLO 205, 48 h, read-out: GI; procedure, shortened: as §1
[16] = Growth inhibition of human HCT15 cells at 10 uM after 48 hrs by sulforhodamine B assay; details: HCT-15, 48 h, read-out: GI; procedure, shortened: as §1
[17] = system: KM12; assay: Growth inhibition of human KM12 cells at 10 uM after 48 hrs by sulforhodamine B assay; details: KM12, 48 h, read-out: GI; procedure, shortened: as §1
[18] = Growth inhibition of human RXF393 cells at 10 uM after 48 hrs by sulforhodamine B assay; details: RXF 393, 48 h, read-out: GI; procedure, shortened: as §1
[19] = system: SK-MEL-28; assay: Growth inhibition of human SK-MEL-28 cells at 10 uM after 48 hrs by sulforhodamine B assay; details: SK-MEL-28, 48 h, read-out: GI; procedure, shortened: as §1
[20] = Growth inhibition of human HOP92 cells at 10 uM after 48 hrs by sulforhodamine B assay; details: HOP-92, 48 h, read-out: GI; procedure, shortened: as §1
[21] = system: SR; assay: Growth inhibition of human SR cells at 10 uM after 48 hrs by sulforhodamine B assay; details: read-out: GI
Procedure, shortened: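 NCI-60 screen. Cells were grown in RPMI 1640 with 5% FBS and 2 mM L-glutamine, plated at 5000–40,000 cells/well and held 24 h at 37 °C, 5% CO2. Single 10 µM final dose from DMSO stock, triplicate wells, 48 h. Settled cells were fixed with 80% TCA (16% final) and stained with 0.4% SRB. Dye was solubilized in 10 mM Tris and read at 515 nm. Growth was calculated against time-zero and untreated wells.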

[22] = system: MCF7; assay: Growth inhibition of human MCF7 cells at 10 uM after 48 hrs by sulforhodamine B assay; details: MCF7, 48 h, read-out: GI; procedure, shortened: as §1
[23] = Growth inhibition of human BT549 cells at 10 uM after 48 hrs by sulforhodamine B assay; details: BT-549, 48 h, read-out: GI; procedure, shortened: as §1
[24] = system: HT-29; assay: Growth inhibition of human HT-29 cells at 10 uM after 48 hrs by sulforhodamine B assay; details: HT-29, 48 h, read-out: GI; procedure, shortened: as §1
[25] = Growth inhibition of human SNB19 cells at 10 uM after 48 hrs by sulforhodamine B assay; details: SNB-19, 48 h, read-out: GI; procedure, shortened: as §1
[26] = Growth inhibition of human PC3 cells at 10 uM after 48 hrs by sulforhodamine B assay; details: PC-3, 48 h, read-out: GI; procedure, shortened: as §1
[27] = system: A549; assay: Growth inhibition of human A549 cells at 10 uM after 48 hrs by sulforhodamine B assay; details: A549, 48 h, read-out: GI; procedure, shortened: as §1
[28] = system: CCRF-CEM; assay: Growth inhibition of human CCRF-CEM cells at 10 uM after 48 hrs by sulforhodamine B assay; details: read-out: GI; procedure, shortened: as §1
[29] = Growth inhibition of human SF295 cells at 10 uM after 48 hrs by sulforhodamine B assay; details: SF-295, 48 h, read-out: GI; procedure, shortened: as §1
[30] = Growth inhibition of human SW620 cells at 10 uM after 48 hrs by sulforhodamine B assay; details: SW-620, 48 h, read-out: GI
Procedure, shortened: (§2)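 NCI-60 panel, adherent cells grown in RPMI 1640 with 5% FBS and 2 mM L-glutamine, plated at 5000–40,000 cells/well and preincubated 24 h at 37 °C, 5% CO2. 10 µM final compound from DMSO stock, triplicate wells, 48 h. Fixed with cold TCA (10% final, 60 min, 4 °C) and stained with 0.4% SRB. Absorbance read at 515 nm; growth calculated against time-zero and control wells.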

[31] = Growth inhibition of human UO31 cells at 10 uM after 48 hrs by sulforhodamine B assay; details: UO-31, 48 h, read-out: GI; procedure, shortened: as §2
[32] = system: K562; assay: Growth inhibition of human K562 cells at 10 uM after 48 hrs by sulforhodamine B assay; details: K562, 48 h, read-out: GI; procedure, shortened: as §1
[33] = system: Malme-3M; assay: Growth inhibition of human MALME-3M cells at 10 uM after 48 hrs by sulforhodamine B assay; details: read-out: GI; procedure, shortened: as §1
[34] = Growth inhibition of human RPMI8226 cells at 10 uM after 48 hrs by sulforhodamine B assay; details: RPMI-8226, 48 h, read-out: GI; procedure, shortened: as §1

COc1ccc(Cc2nnc(Nc3ccc(NC(=O)Nc4cccc(OC)c4)cc3)c3ccccc23)cc1
inhibition of growth at 10 µM [1]: < 30%
inhibition of growth at 10 µM [2]: < 30%
inhibition of growth at 10 µM [3]: < 30%
inhibition of growth at 10 µM [4]: < 30%
inhibition of growth at 10 µM [5]: < 30%
inhibition of growth at 10 µM [6]: < 30%
inhibition of growth at 10 µM [7]: < 30%
inhibition of growth at 10 µM [8]: < 30%
inhibition of growth at 10 µM [9]: < 30%
inhibition of growth at 10 µM [10]: < 30%
inhibition of growth at 10 µM [11]: < 30%
inhibition of growth at 10 µM [12]: < 30%
inhibition of growth at 10 µM [13]: < 30%
inhibition of growth at 10 µM [14]: < 30%
inhibition of growth at 10 µM [15]: < 30%
inhibition of growth at 10 µM [16]: < 30%
inhibition of growth at 10 µM [17]: < 30%
inhibition of growth at 10 µM [18]: 50%
inhibition of growth at 10 µM [19]: < 30%
inhibition of growth at 10 µM [20]: < 30%
inhibition of growth at 10 µM [21]: < 30%
inhibition of growth at 10 µM [22]: < 30%
inhibition of growth at 10 µM [23]: < 30%
inhibition of growth at 10 µM [24]: < 30%
inhibition of growth at 10 µM [25]: < 30%
inhibition of growth at 10 µM [26]: < 30%
inhibition of growth at 10 µM [27]: < 30%
inhibition of growth at 10 µM [28]: < 30%
inhibition of growth at 10 µM [29]: < 30%
inhibition of growth at 10 µM [30]: < 30%
inhibition of growth at 10 µM [31]: < 30%
inhibition of growth at 10 µM [32]: < 30%
inhibition of growth at 10 µM [33]: < 30%
inhibition of growth at 10 µM [34]: 43%

COc1ccc(Cc2nnc(Nc3ccc(NC(=O)Nc4cccc(Cl)c4)cc3)c3ccccc23)cc1
inhibition of growth at 10 µM [1]: < 30%
inhibition of growth at 10 µM [2]: 39%
inhibition of growth at 10 µM [3]: 37%
inhibition of growth at 10 µM [4]: < 30%
inhibition of growth at 10 µM [5]: < 30%
inhibition of growth at 10 µM [6]: < 30%
inhibition of growth at 10 µM [7]: < 30%
inhibition of growth at 10 µM [8]: < 30%
inhibition of growth at 10 µM [9]: < 30%
inhibition of growth at 10 µM [10]: < 30%
inhibition of growth at 10 µM [11]: < 30%
inhibition of growth at 10 µM [12]: < 30%
inhibition of growth at 10 µM [13]: < 30%
inhibition of growth at 10 µM [14]: < 30%
inhibition of growth at 10 µM [15]: < 30%
inhibition of growth at 10 µM [16]: < 30%
inhibition of growth at 10 µM [17]: < 30%
inhibition of growth at 10 µM [18]: 40%
inhibition of growth at 10 µM [19]: < 30%
inhibition of growth at 10 µM [20]: < 30%
inhibition of growth at 10 µM [21]: < 30%
inhibition of growth at 10 µM [22]: < 30%
inhibition of growth at 10 µM [23]: < 30%
inhibition of growth at 10 µM [24]: < 30%
inhibition of growth at 10 µM [25]: < 30%
inhibition of growth at 10 µM [26]: 32%
inhibition of growth at 10 µM [27]: 35%
inhibition of growth at 10 µM [28]: 41%
inhibition of growth at 10 µM [29]: < 30%
inhibition of growth at 10 µM [30]: < 30%
inhibition of growth at 10 µM [31]: < 30%
inhibition of growth at 10 µM [32]: 30%
inhibition of growth at 10 µM [33]: < 30%
inhibition of growth at 10 µM [34]: 31%
